Reference: ChEMBL document CHEMBL1157570, “Development of potent and selective inhibitors of ecto-5'-nucleotidase based on an anthraquinone scaffold” (J Med Chem, 2010)
pIC50, pKi: −log10 of the molar value. The source made the active and inactive calls. The calls are words filed in the database; no cut-off is given here.

Legend:
[1] = target: T1, 5'-nucleotidase (Rattus norvegicus, UniProt P21588); assay: Inhibition of rat ecto-5'-nucleotidase expressed in Sf9 cells by capillary electrophoresis method
T1 sequence (P21588 whole entry): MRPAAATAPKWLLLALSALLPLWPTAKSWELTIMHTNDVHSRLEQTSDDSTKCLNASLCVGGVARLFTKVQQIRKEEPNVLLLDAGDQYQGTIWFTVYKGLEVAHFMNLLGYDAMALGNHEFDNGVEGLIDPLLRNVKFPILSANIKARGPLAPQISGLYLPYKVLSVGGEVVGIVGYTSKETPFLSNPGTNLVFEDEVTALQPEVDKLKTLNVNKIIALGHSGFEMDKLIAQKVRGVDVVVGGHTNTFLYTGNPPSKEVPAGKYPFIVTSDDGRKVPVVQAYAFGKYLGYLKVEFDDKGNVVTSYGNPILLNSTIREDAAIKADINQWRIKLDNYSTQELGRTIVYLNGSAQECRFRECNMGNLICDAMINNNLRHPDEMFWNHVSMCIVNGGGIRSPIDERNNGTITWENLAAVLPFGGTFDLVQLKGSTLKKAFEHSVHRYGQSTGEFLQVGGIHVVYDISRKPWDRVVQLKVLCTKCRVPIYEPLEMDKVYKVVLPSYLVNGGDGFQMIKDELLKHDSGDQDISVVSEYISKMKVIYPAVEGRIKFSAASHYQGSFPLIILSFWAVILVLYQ
In short: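 Rat eN, GST-fused, made in Sf9 cells and purified on GSH-agarose. 500 μM AMP in Hepes pH 7.4 with Mg2+/Ca2+, 37 °C for 15 min. Adenosine measured by capillary electrophoresis at 260 nm. Inhibitor at 6-8 concentrations spanning about 3 log units. […] Three experiments, each in duplicate.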

[2] = target: T2, 5'-nucleotidase (Rattus norvegicus) (UniProt P21588); assay: Inhibition of rat ecto-5'-nucleotidase expressed in Sf9 cells by competitive Michaelis-Menten plot
T2 sequence (whole entry): T1 sequence (P21588 whole entry)
In short: (§1)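 Purified recombinant rat eN from Sf9 cells. Reaction rates measured across a range of AMP concentrations, with inhibitor absent or at 0.2, 1 or 5 μM. Adenosine formed was quantified by capillary electrophoresis at 260 nm. Km and Vmax were compared on Michaelis-Menten and Lineweaver-Burk plots to assign the inhibition mode.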

[3] = target: T2, 5'-nucleotidase (Rattus norvegicus); assay: Inhibition of rat ecto-5'-nucleotidase expressed in Sf9 cells by competitive Lineweaver-Burke plot; in short: as §1
[4] = target: T3, Ectonucleoside triphosphate diphosphohydrolase 1 (Rattus norvegicus, UniProt P97687); assay: Inhibition of rat NTPdase1 by capillary electrophoresis method
T3 sequence (P97687 whole entry): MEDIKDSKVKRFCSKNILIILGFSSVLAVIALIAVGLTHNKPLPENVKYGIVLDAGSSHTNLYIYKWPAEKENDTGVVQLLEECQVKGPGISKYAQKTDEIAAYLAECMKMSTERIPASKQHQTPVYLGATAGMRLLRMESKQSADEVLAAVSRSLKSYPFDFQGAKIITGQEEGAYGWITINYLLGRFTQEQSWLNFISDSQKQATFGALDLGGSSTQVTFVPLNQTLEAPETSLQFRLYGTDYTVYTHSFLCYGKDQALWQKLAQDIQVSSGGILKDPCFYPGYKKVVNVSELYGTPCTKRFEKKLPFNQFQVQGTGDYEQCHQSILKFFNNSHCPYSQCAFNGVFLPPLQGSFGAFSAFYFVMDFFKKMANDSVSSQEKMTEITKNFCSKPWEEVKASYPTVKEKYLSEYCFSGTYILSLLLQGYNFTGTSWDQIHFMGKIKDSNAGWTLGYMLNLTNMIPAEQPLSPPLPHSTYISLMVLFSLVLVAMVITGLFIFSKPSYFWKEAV

[5] = target: T4, Ectonucleoside triphosphate diphosphohydrolase 2 (Rattus norvegicus, UniProt O35795); assay: Inhibition of rat NTPdase2 by capillary electrophoresis method
T4 sequence (O35795 whole entry): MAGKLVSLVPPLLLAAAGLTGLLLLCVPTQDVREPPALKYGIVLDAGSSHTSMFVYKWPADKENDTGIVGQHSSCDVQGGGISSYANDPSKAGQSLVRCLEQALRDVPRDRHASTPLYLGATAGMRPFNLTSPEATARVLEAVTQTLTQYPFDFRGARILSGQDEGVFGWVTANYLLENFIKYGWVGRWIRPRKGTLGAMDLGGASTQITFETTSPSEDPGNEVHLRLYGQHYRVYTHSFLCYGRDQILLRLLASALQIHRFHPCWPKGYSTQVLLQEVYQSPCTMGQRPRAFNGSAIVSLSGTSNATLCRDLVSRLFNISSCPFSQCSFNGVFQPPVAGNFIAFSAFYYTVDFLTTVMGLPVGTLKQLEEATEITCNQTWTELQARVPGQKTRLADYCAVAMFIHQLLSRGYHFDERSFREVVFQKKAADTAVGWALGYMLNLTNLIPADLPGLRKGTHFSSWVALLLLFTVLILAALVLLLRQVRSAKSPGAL

[6] = target: T5, Nucleoside triphosphate diphosphohydrolase 3 (Rattus norvegicus, UniProt A6I415); assay: Inhibition of rat NTPdase3 by capillary electrophoresis method
T5 sequence (A6I415 whole entry): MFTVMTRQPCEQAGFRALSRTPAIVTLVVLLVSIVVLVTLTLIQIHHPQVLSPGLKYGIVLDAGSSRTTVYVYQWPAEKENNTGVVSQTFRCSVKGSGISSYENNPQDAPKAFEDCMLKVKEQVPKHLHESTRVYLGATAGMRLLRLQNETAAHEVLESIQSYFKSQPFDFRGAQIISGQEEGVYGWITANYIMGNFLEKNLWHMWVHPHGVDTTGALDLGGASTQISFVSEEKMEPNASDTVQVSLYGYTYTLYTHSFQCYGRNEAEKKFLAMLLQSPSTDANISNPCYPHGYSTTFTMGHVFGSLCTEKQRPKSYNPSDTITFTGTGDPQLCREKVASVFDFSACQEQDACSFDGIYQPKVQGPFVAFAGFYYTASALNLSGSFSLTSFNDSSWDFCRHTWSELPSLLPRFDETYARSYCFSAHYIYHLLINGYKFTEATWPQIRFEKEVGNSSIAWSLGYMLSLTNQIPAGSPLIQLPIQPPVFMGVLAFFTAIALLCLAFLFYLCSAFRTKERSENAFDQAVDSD

[7] = target: P2Y purinoceptor 6 (Rattus norvegicus, UniProt Q63371); assay: Antagonist activity at rat P2Y6 receptor expressed in astrocytoma cells assessed as inhibition of intracellular calcium mobilization; assay type: functional, cell-based
In short: (§2)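 Astrocytoma cells stably expressing the receptor, loaded with Fura-2 AM. Cells preincubated with test agent for at least 20 min, then challenged with 1 μM UTP (P2Y2), 3 μM UTP (P2Y4) or 3 μM UDP (P2Y6). Ca2+ fluorescence read at ex 320/em 520 nm. Full curves (7-8 concentrations over 3 log units) run when inhibition exceeded 40% at 10 μM. Three experiments, each in triplicate.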

[8] = target: T6, Ectonucleoside triphosphate diphosphohydrolase 1 (Homo sapiens, UniProt P49961); assay: Inhibition of human NTPdase1 by capillary electrophoresis method
T6 sequence (P49961 whole entry): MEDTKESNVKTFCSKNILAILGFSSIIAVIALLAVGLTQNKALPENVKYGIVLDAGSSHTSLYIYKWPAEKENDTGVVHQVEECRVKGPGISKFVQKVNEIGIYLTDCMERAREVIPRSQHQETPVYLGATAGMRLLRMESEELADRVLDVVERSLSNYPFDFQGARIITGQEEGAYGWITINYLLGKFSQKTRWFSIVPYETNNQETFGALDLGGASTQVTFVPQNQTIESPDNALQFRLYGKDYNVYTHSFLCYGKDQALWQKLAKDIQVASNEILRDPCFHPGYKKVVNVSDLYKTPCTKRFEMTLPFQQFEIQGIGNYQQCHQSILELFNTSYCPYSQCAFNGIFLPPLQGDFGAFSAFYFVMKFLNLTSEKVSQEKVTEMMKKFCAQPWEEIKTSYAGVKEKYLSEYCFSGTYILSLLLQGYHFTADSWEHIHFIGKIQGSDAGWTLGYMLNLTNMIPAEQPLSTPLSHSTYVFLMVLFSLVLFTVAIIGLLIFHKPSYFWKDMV
In short: (§3)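 Membrane preparations containing human NTPDase1, 2 or 3. Inhibitor added in water or 1% DMSO. Incubated 10 min at 37 °C, stopped at 99 °C for 5 min. Diluted with 20 μM UMP as internal standard, then analysed by capillary electrophoresis. Triplicates in two experiments.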

[9] = target: T7, Ectonucleoside triphosphate diphosphohydrolase 2 (Homo sapiens, UniProt Q9Y5L3); assay: Inhibition of human NTPdase2 by capillary electrophoresis method; in short: as §3
T7 sequence (Q9Y5L3 whole entry): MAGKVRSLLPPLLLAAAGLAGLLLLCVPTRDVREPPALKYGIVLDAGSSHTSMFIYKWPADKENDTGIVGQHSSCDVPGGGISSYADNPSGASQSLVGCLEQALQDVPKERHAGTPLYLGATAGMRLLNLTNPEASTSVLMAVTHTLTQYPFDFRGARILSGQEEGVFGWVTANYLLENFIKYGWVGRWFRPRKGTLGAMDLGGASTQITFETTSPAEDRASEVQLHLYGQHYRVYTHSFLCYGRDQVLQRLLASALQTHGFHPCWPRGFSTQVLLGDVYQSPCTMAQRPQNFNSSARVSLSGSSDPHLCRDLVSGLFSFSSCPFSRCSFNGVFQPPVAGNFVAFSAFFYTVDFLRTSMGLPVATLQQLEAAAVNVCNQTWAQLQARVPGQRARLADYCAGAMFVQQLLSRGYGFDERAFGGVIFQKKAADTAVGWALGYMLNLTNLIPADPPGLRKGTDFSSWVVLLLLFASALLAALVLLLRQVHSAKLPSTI

[10] = target: T8, Ectonucleoside triphosphate diphosphohydrolase 3 (Homo sapiens, UniProt O75355); assay: Inhibition of human NTPdase3 by capillary electrophoresis method; in short: as §3
T8 sequence (O75355 whole entry): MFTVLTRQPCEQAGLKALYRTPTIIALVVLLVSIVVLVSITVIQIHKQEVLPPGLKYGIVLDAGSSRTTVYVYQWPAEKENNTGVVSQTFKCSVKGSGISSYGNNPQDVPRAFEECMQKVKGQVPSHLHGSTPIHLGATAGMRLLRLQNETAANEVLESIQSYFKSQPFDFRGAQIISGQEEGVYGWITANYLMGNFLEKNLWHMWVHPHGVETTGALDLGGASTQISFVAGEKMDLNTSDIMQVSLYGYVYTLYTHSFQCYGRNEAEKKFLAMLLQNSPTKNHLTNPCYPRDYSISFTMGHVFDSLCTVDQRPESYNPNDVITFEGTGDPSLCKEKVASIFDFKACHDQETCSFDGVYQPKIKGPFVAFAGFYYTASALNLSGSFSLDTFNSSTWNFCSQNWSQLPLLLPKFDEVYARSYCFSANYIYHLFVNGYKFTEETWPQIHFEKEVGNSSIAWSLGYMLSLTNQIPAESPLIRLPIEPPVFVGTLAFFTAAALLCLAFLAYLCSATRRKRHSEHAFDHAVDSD

[11] = target: P2Y purinoceptor 2 (Homo sapiens, UniProt P41231); assay: Antagonist activity at human P2Y2 receptor expressed in astrocytoma cells assessed as inhibition of intracellular calcium mobilization; assay type: functional, cell-based; in short: as §2
[12] = target: P2Y purinoceptor 4 (Homo sapiens, UniProt P51582); assay: Antagonist activity at human P2Y4 receptor expressed in astrocytoma cells assessed as inhibition of intracellular calcium mobilization; assay type: functional, cell-based; in short: as §2
[13] = Selectivity ratio of Ki for rat ecto-5'-nucleotidase to Ki for human NTPdase1

Sequence of P2Y purinoceptor 6 (Q63371 whole entry): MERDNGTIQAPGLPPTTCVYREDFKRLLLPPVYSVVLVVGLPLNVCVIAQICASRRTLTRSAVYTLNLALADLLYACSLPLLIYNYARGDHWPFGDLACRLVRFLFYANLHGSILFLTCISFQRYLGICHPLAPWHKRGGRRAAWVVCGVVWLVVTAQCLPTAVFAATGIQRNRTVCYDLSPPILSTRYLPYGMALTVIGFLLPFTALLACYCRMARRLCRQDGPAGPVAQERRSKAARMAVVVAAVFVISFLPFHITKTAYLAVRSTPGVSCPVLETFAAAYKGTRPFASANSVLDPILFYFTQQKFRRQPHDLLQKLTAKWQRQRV
Sequence of P2Y purinoceptor 2 (P41231 whole entry): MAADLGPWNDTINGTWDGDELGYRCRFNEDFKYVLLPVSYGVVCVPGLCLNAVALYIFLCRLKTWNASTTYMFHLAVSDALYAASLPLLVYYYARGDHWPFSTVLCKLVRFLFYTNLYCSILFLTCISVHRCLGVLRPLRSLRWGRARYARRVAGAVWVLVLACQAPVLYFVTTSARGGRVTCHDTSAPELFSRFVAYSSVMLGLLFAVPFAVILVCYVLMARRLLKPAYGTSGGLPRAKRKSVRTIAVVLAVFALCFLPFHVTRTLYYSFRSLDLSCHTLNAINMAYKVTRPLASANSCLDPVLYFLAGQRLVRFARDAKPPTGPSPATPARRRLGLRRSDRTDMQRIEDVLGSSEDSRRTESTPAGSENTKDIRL
Sequence of P2Y purinoceptor 4 (P51582 whole entry): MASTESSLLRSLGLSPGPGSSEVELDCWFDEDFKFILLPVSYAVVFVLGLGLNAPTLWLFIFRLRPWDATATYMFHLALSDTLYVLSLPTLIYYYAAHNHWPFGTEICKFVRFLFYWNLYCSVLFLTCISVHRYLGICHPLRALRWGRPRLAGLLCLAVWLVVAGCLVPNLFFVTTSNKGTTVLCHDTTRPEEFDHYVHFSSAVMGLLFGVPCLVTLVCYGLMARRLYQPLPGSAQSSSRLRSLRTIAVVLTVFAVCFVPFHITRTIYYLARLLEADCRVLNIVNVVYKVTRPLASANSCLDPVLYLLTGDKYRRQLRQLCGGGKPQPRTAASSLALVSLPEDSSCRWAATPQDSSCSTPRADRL

Row | pKi [1] | inhibition [2] | inhibition [3] | pKi [4] | pKi [5] | pKi [6] | pIC50 [7] | pKi [8] | pKi [9] | pKi [10] | pIC50 [11] | pIC50 [12] | Ratio Ki [13] | SMILES
1 | 6.28 | Active | Active | < 3.82 | < 3.40 | 5.82 | 4.52 | – | – | – | – | – | – | Nc1c(S(=O)(=O)O)cc(Nc2cccc3ccccc23)c2c1C(=O)c1ccccc1C2=O
2 | 6.82 | – | – | – | – | – | < 5.00 | 5.59 | < 3.70 | < 4.22 | 5.00 | < 5.00 | 17 | Nc1c(S(=O)(=O)O)cc(Nc2ccc3cc4ccccc4cc3c2)c2c1C(=O)c1ccccc1C2=O
3 | 4.82 | – | – | 4.31 | 4.45 | 4.84 | < 5.00 | – | – | – | 4.96 | 4.59 | – | Nc1c(S(=O)(=O)O)cc(Nc2ccccc2)c2c1C(=O)c1ccccc1C2=O [ACID BLUE 25]
4 | 6.59 | – | – | – | – | – | 5.00 | < 4.40 | < 3.70 | < 4.22 | 4.52 | < 5.00 | > 150 | Nc1c(S(=O)(=O)O)cc(Nc2ccc(F)cc2C(=O)O)c2c1C(=O)c1ccccc1C2=O
